DNMT1 block – inhibitors of human DNMT1; P26358; inhibition (reported as % activation of signal), % at 10 µM; 0.83% of 360,000 active; DNMT1 molecular beacon, Hinp1I cleavage, fluorescence; in the data active means inhibition above about 50%
STEP inh – STEP (human) phosphatase inhibition. inhibition, % at 20 µM. 0.25% of 360,000 active. recombinant STEP, OMFP fluorogenic substrate, fluorescence;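 active means inhibition at 20 µM, scaled per plate between control wells, above about 37%, limit read from the data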;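 further: 0% = DMSO with enzyme and substrate and 100% = substrate only without enzyme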
Target sequence (P54829 whole entry, looked up): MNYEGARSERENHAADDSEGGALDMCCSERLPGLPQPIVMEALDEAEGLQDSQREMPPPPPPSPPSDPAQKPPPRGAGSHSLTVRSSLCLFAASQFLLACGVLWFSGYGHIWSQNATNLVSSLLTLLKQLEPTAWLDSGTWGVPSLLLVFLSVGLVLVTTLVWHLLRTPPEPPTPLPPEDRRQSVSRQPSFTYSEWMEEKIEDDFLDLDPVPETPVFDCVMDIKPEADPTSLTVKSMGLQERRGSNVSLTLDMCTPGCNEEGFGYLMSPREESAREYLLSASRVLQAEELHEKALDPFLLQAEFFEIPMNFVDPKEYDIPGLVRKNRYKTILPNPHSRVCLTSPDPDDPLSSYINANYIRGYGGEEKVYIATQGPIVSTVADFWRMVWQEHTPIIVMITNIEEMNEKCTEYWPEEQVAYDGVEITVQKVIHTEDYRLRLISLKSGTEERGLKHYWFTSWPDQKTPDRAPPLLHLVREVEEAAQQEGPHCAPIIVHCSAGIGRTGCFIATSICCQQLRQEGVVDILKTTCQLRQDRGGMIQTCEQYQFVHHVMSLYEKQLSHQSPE
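medium = Bis-Tris buffer pH 6.0, 2.5 mM DTT, 0.005% Tween 20 | test system = STEP (striatal-enriched tyrosine phosphatase) enzyme, cell-free | measure = normalized % inhibition | compound dosing = 20 µM, 1% DMSO | also added = 25 µM OMFP | schedule = reaction 20 min, ambient temperature | measured by = fluorescence read at 480 nm ex / 540 nm em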
Scp1 inh – blocks human Scp-1 phosphatase activity; 0.88% of 340,000 active; inhibition, % at 20 µM; Recombinant Scp1, phosphopeptide, malachite green phosphate absorbance; Q9GZU7;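 active means inhibition above about 50% at 20 µM, limit read from the data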;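 further: plate controls were DMSO wells with enzyme for no effect and wells lacking enzyme for full effect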
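assay system = SCP-1 phosphatase catalytic domain, residues 76-261 | buffer or medium = 50 mM Tris acetate pH 5.5, 0.005% Tween-20, 10 mM MgCl2 | incubation = enzyme reaction 45 min at room temperature, colour 5 min, stabilisation 30 min | signal = Phosphate-binding colour reagent, absorbance read at 630 nm | measure = % inhibition at 20 µM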
NadD inh – blocks S. aureus nicotinate mononucleotide adenylyltransferase; 0.78% of 360,000 active; AID 602399; purified NadD enzyme, colorimetric absorbance read-out; inhibition, % at 20 µM; in the data active means inhibition above about 26%
SUMO1-SIM PPI – alters human SUMO1 binding to SIM partners; P63165; SUMO1 binding to a labelled peptide, TR-FRET, 1 h; inhibition, % at 20 µM; 0.33% of 360,000 active; AID 602429; in the data active means inhibition above about 37%
Target sequence (P63165 whole entry, looked up): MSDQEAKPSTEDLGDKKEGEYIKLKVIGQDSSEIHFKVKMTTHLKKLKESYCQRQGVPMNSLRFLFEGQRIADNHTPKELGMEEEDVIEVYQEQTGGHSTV
LMPTP block – LMPTP (human) inhibition | AID 651560 | 0.22% of 360,000 active | recombinant LMPTP-A, OMFP fluorogenic substrate, fluorescence intensity | P24666 | inhibition, % at 20 µM;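 active means compounds that cut the enzyme signal by at least half of the control window in the single-dose screen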;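 further: plate controls were DMSO wells with enzyme plus substrate for no effect and substrate without enzyme for full effect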
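Assay system: LMPTP-A, protein tyrosine phosphatase of low molecular weight / Medium: pH 6.0 Bis-Tris buffer with DTT and Triton X-100 / Schedule: 50 min enzyme reaction at room temperature, protected from light / Measured by: endpoint fluorescence intensity from OMFP dephosphorylation / Read-out basis: % inhibition relative to no-enzyme and uninhibited control wells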
Scp1 confirm – confirmation of human Scp-1 phosphatase inhibitors. recombinant SCP-1 catalytic domain, phosphate release, malachite green absorbance. 61% of 2,500 active. AID 540281. shares compounds with Scp1 inh. inhibition, % at 20 µM;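 further: plate controls were DMSO with enzyme for no effect and buffer wells lacking enzyme for full effect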
MG interference – colorimetric interference in Scp-1 counter-screen | 2,500 tested, under 10 active | Colorimetric interference counterscreen, malachite green absorbance 630 nm | shares compounds with Scp1 inh | apparent inhibition (interference), % at 20 µM;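 further: compounds added after enzyme reaction finished so only phosphate colour detection is probed; plate controls were DMSO wells with completed Scp-1 reaction for no effect and substrate wells lacking enzyme for full effect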
Scp1 DSF – validation of human Scp-1 inhibitors by thermal shift binding | shares compounds with Scp1 inh | AID 540329 | thermal shift relative to vanadate control, % at 40 µM | Recombinant SCP1, Sypro Orange thermal shift Tm | 25% of 1,500 active;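 active means substances whose mean melting-temperature shift, as a percentage of the reference inhibitor's shift, reaches about 5.3%, limit read from the data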;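 further: 0% = Tm of DMSO wells and 100% = Tm with sodium orthovanadate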
The depositor's hits bear a star; . = no result given. A selection: hits, their analogues and other compounds. The true share with any hit is near 2.4%.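 How the source made its calls, unless noted: active means inhibition of at least 30% at 20 µM; inactive means the rest.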

SMILES | DNMT1 block | STEP inh | Scp1 inh | NadD inh | SUMO1-SIM PPI | LMPTP block | Scp1 confirm | MG interference | Scp1 DSF
CCc1ccc(NC(=O)C(=O)N/N=C(\C)CC(=O)NCc2ccc(Cl)cc2)cc1 | 17.3 | -2.3 | 79.5* | -8.1 | -1.3 | -0.4 | -2.7 | -10.1 | .
COc1cc(/C=C2\C(=N)N3N=C(S(C)(=O)=O)SC3=NC2=O)ccc1OC(=O)c1ccco1 | 20.4 | 0.7 | 52.0* | 10.9 | 4.1 | 1.1 | 68.5* | -14.2 | 10.9*
COc1ccc(/C=C2\SC(=S)N(CCC(=O)Nc3cccc(C(=O)O)c3)C2=O)cc1 | -1.5 | 18.3 | 61.2* | 13.3 | -0.1 | 1.4 | 52.5* | -9.8 | 18.2*
Fc1ccc(-c2nc3c4ccccc4ccn3c2Cc2ccccc2C(F)(F)F)cc1 | -3.2 | 0.6 | . | 9.5 | -1.9 | 2.8 | . | . | .
COC(=O)c1ccc(-c2c(-c3ccccc3)ncc3cc(F)ccc23)cc1 | 2.3 | -2.0 | 52.9* | 0.8 | 1.1 | 2.3 | -5.6 | -4.3 | .
O=C(NCCCN1CCCC1=O)Nc1ccccc1F | 0.2 | -1.3 | -3.6 | 4.4 | -2.7 | -1.2 | -5.6 | -4.3 | .
N#CC1(NC(=O)COc2cc(F)ccc2[N+](=O)[O-])CCCCC1 | 1.8 | -1.6 | -2.7 | 1.1 | -10.1 | -0.7 | . | . | .
Clc1ccc(-c2nc(-c3ccncc3)no2)c(Cl)c1 | 22.6 | 3.1 | -10.9 | -3.3 | 3.0 | 1.8 | . | . | .
COc1ccc(NC(=O)CS(=O)CC(=O)Nc2ccc(NC(C)=O)cc2)cc1 (stereo not given) | 6.8 | 40.7* | 79.3* | -5.4 | 6.4 | 0.2 | 67.8* | -6.5 | -2.9
O=C(c1ccc(OC2CCN(CCc3ccccc3)CC2)cc1)N1CCCCC1CCCO (stereo not given) | 0.9 | -3.0 | -4.8 | -12.2 | 4.5 | 0.7 | . | . | .
NC(=O)c1cccc(-c2ccnc3c2CC(C(=O)NCc2ccccc2)O3)c1 (stereo not given) | -2.0 | 1.2 | . | 0.2 | 2.1 | -0.5 | . | . | .
Fc1ccc2cnc(-c3ccccc3)c(-c3ccc(C(F)(F)F)cc3)c2c1 | 13.0 | 1.1 | 72.5* | 1.3 | 4.8 | 1.2 | 7.2 | -12.3 | .
CC(C)(C)c1cc(NC(=O)CSc2nncs2)n(-c2ccccc2)n1 | -0.6 | -0.7 | -7.3 | -1.3 | -3.9 | -2.3 | . | . | .
CC(=O)Oc1ccccc1/C=C/c1ccc2ccccc2[n+]1C | 0.7 | -2.8 | 16.8 | 9.9 | -29.1 | -0.9 | . | . | .
NC(=O)C[n+]1cccc2ccccc21 | 0.2 | -5.2 | 98.5* | 4.5 | -20.6 | -0.4 | -7.1 | -11.8 | .
CC(C)(C)NC(=O)C(c1ccc(F)cc1)N(Cc1ccco1)C(=O)CCC(=O)Nc1ccccn1 (stereo not given) | 1.4 | 0.0 | -2.3 | -7.6 | -1.5 | -0.9 | . | . | .
c1ccc(CNC2CC3CCC2C3)cc1 (stereo not given) | 1.8 | -1.4 | 0.5 | -0.2 | -2.3 | -2.0 | . | . | .
Fc1ccc2cnc(-c3ccccc3)c(-c3cc(C(F)(F)F)cc(C(F)(F)F)c3)c2c1 | 22.9 | 3.1 | 58.5* | 19.4 | 9.4 | 3.7 | 22.1 | -9.0 | .
OCC1OC(n2cnc3c(SCc4ccccc4)nc(F)nc32)C(O)C1O (stereo not given) | 1.4 | -0.7 | -2.7 | 3.2 | -3.5 | -0.4 | . | . | .
COc1ccccc1-c1nnc2sc(-c3cnccn3)nn12 | 13.4 | 1.5 | 70.2* | -1.0 | -7.4 | 3.2 | 55.9* | -11.2 | 5.8*
N#C/C(=C\c1c(N2CCOCC2)nc2ccccn2c1=O)S(=O)(=O)c1ccccc1 | 4.3 | 3.1 | 53.8* | -2.5 | -10.9 | 0.5 | -2.7 | -5.7 | .
COc1ccccc1NC(=O)c1nn(-c2ccc(Cl)cc2)ccc1=O | 26.3 | -0.8 | 97.5* | -0.4 | -3.9 | 4.3 | 75.8* | -15.6 | -15.6
Cc1ccc2ncccc2c1 | 2.6 | 0.5 | -6.3 | 6.1 | -0.2 | -0.8 | . | . | .
COCCNC(=O)c1ccc(C2SCC(=O)N2Cc2ccco2)cc1 (stereo not given) | -0.6 | -0.6 | -6.6 | 3.7 | 0.1 | -1.7 | . | . | .
O=c1nc(N/N=C/C=C/c2ccccc2)cn[nH]1 | 2.1 | 3.0 | -9.0 | -8.8 | -14.4 | -1.6 | . | . | .
SMILES | DNMT1 block | STEP inh | Scp1 inh | NadD inh | SUMO1-SIM PPI | LMPTP block | Scp1 confirm | MG interference | Scp1 DSF
O=C1CCCN1CCCNS(=O)(=O)c1ccc(F)cc1F | 1.7 | 0.2 | -8.4 | 2.5 | -4.9 | -1.7 | -4.6 | -6.2 | .
COc1ccc(C(=O)CC(=O)C(=O)Nc2ccc([N+](=O)[O-])cc2C)cc1 | -2.2 | 2.7 | -2.8 | -3.6 | -13.7 | 1.1 | . | . | .
CCC(=O)Nc1cccc(C2=NOC3(C2)C[C@@H](C(N)=O)N(C(=O)COc2ccc(Cl)cc2)C3)c1 (stereo not given in full) | -5.4 | -1.5 | -4.4 | 3.4 | 1.9 | -1.5 | . | . | .
C=CCn1c(COc2cc(C)ccc2C(C)C)nnc1SCC(=O)c1c(N)n(C)c(=O)n(C)c1=O | 15.2 | -1.8 | 52.4* | 3.0 | 2.2 | 1.4 | 10.8 | -1.0 | .
CCOc1ccc(CCNC(=O)c2ccc3c(=O)[nH]c4c(C(=O)NC(C)C)sc(=S)n4c3c2)cc1 | -11.4 | 1.7 | -8.8 | 29.9 | 10.0 | 1.2 | . | . | .
Cc1ccc(C2(C(F)(F)F)NC(=O)N3CCCN=C3S2)cc1 (stereo not given) | -0.4 | 0.4 | -4.6 | 6.0 | -3.0 | -0.8 | . | . | .
O=C(O)c1ccc2c(c1)S(=O)(=O)c1cc(N3CCN(c4ncccn4)CC3)ccc1C2=O | 4.4 | -0.2 | . | -0.7 | -19.7 | -0.1 | . | . | .
COc1cc(/C=C/c2[nH]c(=O)[nH]c(=O)c2[N+](=O)[O-])ccc1OCCC(C)C | 13.5 | -0.9 | 62.6* | 2.0 | 15.4 | 1.5 | 71.2* | -9.8 | 1.6
O=C(CN1C(=O)S/C(=C\c2ccc(O)c([N+](=O)[O-])c2)C1=O)Nc1ccc(N2CCOCC2)cc1 | -0.2 | 11.8 | 61.9* | 18.6 | -12.0 | 22.1 | 60.4* | -2.4 | 2.2
NC(=O)CCC(NS(=O)(=O)c1ccc(Cl)cc1)C(=O)NCC1CCCCC1 (stereo not given) | -4.3 | 3.3 | -5.5 | 12.1 | 3.8 | -0.4 | . | . | .
NC(=O)CCC(NS(=O)(=O)c1ccc(Cl)cc1)C(=O)NCc1ccc(Cl)cc1 (stereo not given) | 7.5 | -1.0 | -9.3 | 1.6 | 6.7 | -2.0 | -13.2 | -16.2 | .
O=C(CSc1nnc(Nc2ccccc2F)s1)NC(=O)CN1CCCC1=O | 45.0 | 37.5 | 63.2* | -1.2 | 7.8 | 11.9 | 57.4* | -7.9 | -10.3
